# Assay outcomes (PubChem)
# This is a sample that favours compounds with a hit; in the whole collection about 4.6% have one here.
# APP 5'UTR act – activators of APP 5'UTR luciferase reporter, primary screen, SH-SY5Y cells | SH-SY5Y APP 5'UTR luciferase reporter, luminescence; zero percent = DMSO vehicle wells | activation, % at 2 µM | hit rate 1% among 190,000 | AID 1276, 2008;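 active means activation above a set limit, based on mean plus 3 SD of controls, cut at about 140% in these data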
# Mdm2 ligase inh – MDM2-luciferase reporter signal enhancers, primary screen, MDM2 E3 ligase inhibitor project, cell-based, luminescence, 1536-well; E3 ubiquitin-protein ligase Mdm2 (Homo sapiens), Q00987; cell-based MDM2 ubiquitination luciferase reporter, 2 h; 0 = plate control, 100 = twice control, blank-subtracted; signal enhancement, % at 5 µM; hit rate 0.11% among 210,000; AID 1230, 2008;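 active means signal enhancement of 30% or more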;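 further: luminescence tracks abundance of the self-degrading MDM2-luciferase fusion protein; higher signal means inhibition of MDM2 E3 ligase activity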
#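 System: stable MDM2–luciferase fusion reporter cells / Input: 2000 cells seeded into each well / Schedule: 4 h settle plus 2 h compound, 37 °C / Compound: single-point 5 µM / Buffer or medium: cells held in DMEM / Benchmarks: control and blank well means / Evaluation: percent signal gain over controls, blank-subtracted / Measured by: luciferase luminescence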
# NF-kB expr up – activators of NF-kB expression in neurons, primary screen, cell-based, HTS; AID 1239, 2008; fold change at 12.5 µM; hit rate 1.6% among 190,000; human neuronal cells, NF-kB reporter expression; stronger effect = higher value; in the data active means fold change above about 3.3
# STAT1 act – STAT1 signaling activators, primary screen, cell-based, HTS, luciferase reporter; NIH 3T3 STAT1-luciferase reporter, IFN-gamma, luminescence; 100% = IFN-gamma alone, no compound; activation (% of control), % at 5.5 µM; hit rate 2.6% among 200,000; AID 932, 2007;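 active means activation above the screen-wide mean activation plus 3 SD, cut at about 130% in these data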;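 further: raw ratio to IFN-gamma control signal so 100% means no change and 0% no light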
# Wee1 stabilizer – Wee1 degradation inhibitors, primary screen, cell-based, HeLa, Wee1K328M-luciferase, luminescence; Wee1-like protein kinase (Homo sapiens), P30291; HeLa Luc-Wee1K328M stability; 100% = proteasome inhibitor MG132 effect; reporter increase, % at 5 µM; hit rate 1.2% among 220,000;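 active means activation above the mean of all tested compounds plus 3 SD, set per screening run, cut at about 8.8% in these data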;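 further: cells exposed to compound for 20 h before luminescence read; 0% = DMSO alone and 100% = MG132 at 30 µM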
# Target sequence (P30291 whole entry K328M): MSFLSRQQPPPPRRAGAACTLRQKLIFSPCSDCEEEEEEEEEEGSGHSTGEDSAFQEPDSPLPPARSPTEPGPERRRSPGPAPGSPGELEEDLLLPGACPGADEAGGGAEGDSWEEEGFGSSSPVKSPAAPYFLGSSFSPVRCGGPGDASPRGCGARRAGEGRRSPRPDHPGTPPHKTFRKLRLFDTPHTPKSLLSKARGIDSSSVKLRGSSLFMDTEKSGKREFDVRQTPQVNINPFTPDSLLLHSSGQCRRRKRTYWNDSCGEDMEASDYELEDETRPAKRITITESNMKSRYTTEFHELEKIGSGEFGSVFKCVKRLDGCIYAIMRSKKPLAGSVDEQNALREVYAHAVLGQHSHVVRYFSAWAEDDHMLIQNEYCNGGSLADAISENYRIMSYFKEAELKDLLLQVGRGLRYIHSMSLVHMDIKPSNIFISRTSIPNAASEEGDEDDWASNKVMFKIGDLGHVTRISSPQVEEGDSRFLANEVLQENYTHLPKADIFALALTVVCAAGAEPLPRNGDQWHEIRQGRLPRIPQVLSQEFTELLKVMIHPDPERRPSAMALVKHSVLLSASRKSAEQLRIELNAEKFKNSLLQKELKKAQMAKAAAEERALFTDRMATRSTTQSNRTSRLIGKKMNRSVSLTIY
# p97 inhibitor – inhibitors of human p97 ATPase, primary screen, biochemical; Transitional endoplasmic reticulum ATPase (Homo sapiens), P55072; recombinant p97 ATPase, Kinase-Glo ATP luminescence, 3 h; inhibition, % at 8 µM; hit rate 0.42% among 220,000; in the data active means inhibition above about 15%;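 further: 0% = DMSO vehicle and 100% = wells lacking enzyme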
# Wee1 stab conf – Wee1 degradation inhibitors, confirmation, cell-based, HeLa, Wee1K328M-luciferase, luminescence, triplicate. shares compounds with Wee1 stabilizer. HeLa Luc-Wee1K328M degradation; vehicle 0%, proteasome-blocked wells 100%. activation, % at 5 µM. hit rate 4% among 1,100. AID 1410, 2008; in the data active means activation above about 8.9%
# An asterisk follows results filed as active; nt = no result shown.
SMILES,APP 5'UTR act,Mdm2 ligase inh,NF-kB expr up,STAT1 act,Wee1 stabilizer,p97 inhibitor,Wee1 stab conf
COc1ccc(C2CC(c3ccc(C)o3)=NN2C(C)=O)cc1 (centres undefined),12,-13,2.1,125,12*,0,1
C=CCn1c(SCC(=O)Nc2cc(NC(C)=O)ccc2OC)nnc1-c1ccccn1,2,-4,1.1,94,12*,3,1
COc1ccc(-c2cc3ccccc3[nH]2)cc1,nt,-4,nt,nt,5,11,nt
COC(=O)Cc1c(C(=O)OC)nnn1-c1ccc(OC(F)(F)F)cc1,3,-17,1.3,100,16*,-5,5
Cc1nc2ccc(F)cc2cc1C(=O)Nc1ccc(Cl)c(Cl)c1,-1,-10,1.1,101,15*,-7,0
CCOc1ccc(N2C(=O)CC(Sc3nnnn3-c3ccccc3)C2=O)cc1 (centres undefined),-38,-5,1,86,14*,4,-1
CC1CC(C)CN(S(=O)(=O)N2CCC(C(=O)NCCC3=CCCCC3)CC2)C1 (centres undefined),8,-20,1.1,96,4,4,nt
Cc1ccsc1/C=N/Nc1nc2ccccc2s1,232*,-17,11*,181*,14*,-1,6
NC(=O)COc1ccc2oc(-c3ccccc3)cc(=O)c2c1,40,-90,1.1,94,14*,-5,4
CCC(=O)Nc1ccc(-c2nc3ccccc3c(=O)o2)cc1,-15,-15,nt,63,13*,5,1
Cc1ccc(-c2cc[n+](Cc3ccccc3)cc2)cc1,4,-4,1.1,77,-4,1,nt
Cn1c(Cc2nc(-c3cnccn3)no2)nnc1SCC(=O)Nc1ccccc1,nt,-9,nt,nt,2,5,nt
Cc1ccc(CSCC(=O)N2CCOCC2)cc1,-7,-8,1.3,108,13*,-1,0
NC(=O)C1=C[C@H](c2ccc(Br)cc2)C[C@H](OCc2ccc(CO)cc2)O1,17,nt,1.6,118,11*,0,0
O=C(NCc1nc2ccccc2[nH]1)c1ccc([N+](=O)[O-])cc1,-12,-4,0.77,100,6,1,nt
COc1cc2c(cc1OC)C(C(=O)NCCN(C)C)C(c1cccs1)N(C)C2=O (centres undefined),1,-5,1.5,104,1,7,nt
CCN1C(=O)C(CC(=O)Nc2c(C)cccc2C)Nc2cc(S(=O)(=O)N(C)C)ccc21 (centres undefined),-19,-23,1,97,-4,-6,nt
c1cc(-c2nnc(-c3ccncc3)o2)ccn1,17,-28,1.2,103,3,-4,nt
CN(CCCNC(=O)CSc1cc(=O)n(C)c2ccc(Cl)cc12)Cc1ccccc1,-14,18,1.2,107,-3,0,nt
CC1(C)CC2CC(C)(CN2C(=S)Nc2ccccc2F)C1 (centres undefined),-5,12,1,98,0,1,nt
CC(C)(CN1CCN(c2ccccc2)CC1)NS(=O)(=O)c1ccccc1,nt,-42,nt,nt,0,-6,nt
C(=N\Nc1nc2ccccc2s1)/c1ccco1,203*,-1,5.5*,144*,12*,1,3
O=C(Nc1nc2c(s1)CCCC2)c1cc2n(n1)C(C(F)(F)F)CC(C1CC1)N2 (centres undefined),30,-20,1.9,119,15*,-1,2
CCOC(=O)c1ccc(Cl)c(S(=O)(=O)N2CCCC2)c1,-4,-8,0.88,98,1,1,nt
COc1cc(O)c(C(C)=O)cc1OC,0,-1,1.2,99,11*,-1,1
SMILES,APP 5'UTR act,Mdm2 ligase inh,NF-kB expr up,STAT1 act,Wee1 stabilizer,p97 inhibitor,Wee1 stab conf
O=c1cc(O)c2c(=O)n(-c3ccccc3)c3c(c2o1)CCCCC3,-8,0,1.6,101,1,0,nt
CCOC(=O)N1CCN(C(=O)c2cc(-c3ccc(OCC)cc3)nc3ccccc23)CC1,-78,-18,3.3*,146*,12*,-7,22*
C=CCc1ccc(OCC(O)CO)c(OC)c1 (centres undefined),3,-6,1,99,0,2,nt
Cc1cccc(NC(=O)c2ccco2)c1C(=O)O,nt,-12,nt,nt,-2,8,nt
Cc1ccc2nc(N(CCCN(C)C)C(=O)c3cc4ccccc4oc3=O)sc2c1,-10,-3,1.2,103,15*,-3,-2
CC(C(=O)NC(C)(C)C)N1C(=O)c2cccc3cccc(c23)C1=O (centres undefined),12,-6,1.1,93,-3,-2,nt
CC(/C=C\c1ccccc1)=C/C(=O)O,nt,-16,nt,nt,1,-4,nt
COc1ccc(-c2c(=O)n(OCc3ccccc3[N+](=O)[O-])c3ccccc3[n+]2[O-])c(OC)c1,-16,-15,0.93,94,-2,-4,nt
COc1ccc(NC2=NC(=S)N(c3ccccc3C)C23CCCCC3)cc1,18,-17,1.6,95,3,1,nt
CN(C)N=Nc1nc2c(c(=O)n(C)c(=O)n2C)n1CC1CO1 (centres undefined),nt,-7,nt,nt,1,-9,nt
O=c1cc(/C=C/c2ccccc2)oc2c1ccc1ccccc12,7,-1,1.2,95,11*,-7,7
Cc1ccc2nc(C3CCN(CC(=O)Nc4ccc5c(c4)OCCO5)CC3)[nH]c2c1,-10,-15,0.82,98,12*,3,0
Oc1ccc(Br)cc1-c1cc(-c2ccccc2)n[nH]1,-3,nt,1.1,104,1,-3,nt
COc1ccc(C(=O)NNC(=O)c2ccccn2)cc1,125,-93,0.38,18,-3,-67,nt
O=C(NCCCn1ccnc1)/C(=C\c1cccnc1)NC(=O)c1ccccc1F,2,-14,1.2,100,21*,-2,-2
Cc1cc(C(=O)CSc2nc3ccccc3o2)c(C)n1CC1CCCO1 (centres undefined),47,2,0.78,142*,11*,-3,1
CCOC(=O)C1=C(c2ccccc2)O/C(=C(/C#N)C(F)(F)F)S1,-17,68*,8.6*,79,24*,5,87*
CNC(=O)c1c(Cl)cnn1-c1ccc(F)cc1,8,-6,1.6,116,13*,2,3
CCC(C(=O)Nc1nccs1)c1ccccc1 (centres undefined),-19,-15,1.1,101,17*,-1,1
O=C(Cn1c(-c2cscn2)nc2ccccc21)Nc1cc(F)ccc1F,18,-10,1.1,105,-1,-4,nt
